Reference: paper PMC3346673 (Toxicological and environmental chemistry, 2012)

Key:
[1] = system: Escherichia coli strain WP2 uvrA; experiment: Ames test for mutagenic activity; format: cell-based; conditions: reversion of mutations in the tryptophan operon
[2] = Hydroxyl radical absorbance capacity; conditions: Trolox equivalency
rats = experiment: Oral up/down LD-50 determination, gavage in corn oil; format: in vivo, rat (Wistar)
Procedure, shortened: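 Up/down design in 3 female Wistar rats (206–208 g). Test compound was suspended in corn oil and given by gavage, three times daily to reach the top level. Testing stopped at 5 g kg−1 body weight.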

[3] = system: rats injected with lethal doses of mercury chloride; experiment: Survival of young rats after lethal doses of mercury chloride; format: in vivo, rat (Sprague-Dawley)
Procedure, shortened: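 Thirty-six young male Sprague-Dawley rats (225–245 g) were split into three groups of 12. They received HgCl2 sc under the right abdominal skin at 1.0, 2.0 or 14 mg kg−1. Six per group then got test compound sc on the left side 20–25 min later in isotonic 25% DMSO:75% PBS: 528 micromoles for the two lower doses, 880 micromoles for the top dose.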

[4] = system: Salmonella typhimurium strains TA1537, TA98, TA100, and TA1535; experiment: Ames test for mutagenic activity; format: cell-based; conditions: reversion of mutations in the histidine operon
Endotoxin activity = conditions: 1 mg mL^−1, tested undiluted to 1:512 dilution
[5] = Metabolic profiling with rat liver microsomes; format: in vitro ADME; conditions: incubation with rat liver microsomes, MS identification
Procedure, shortened: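 Test compound incubated with human or rat liver microsomes. Products separated by HPLC and identified by electrospray MS and MS:MS, using information-dependent acquisition on the parent ion, enhanced product ion scans, and linear ion trap scanning of trapped fragments.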

[6] = Oral absorption, plasma pharmacokinetics after oral gavage; format: in vivo, rat (Sprague-Dawley); conditions: for Tmax / half-life: male, Sprague-Dawley, rat, plasma, po

O=C(NCCS)c1cccc(C(=O)NCCS)c1 [NBMI, N,N′-bis(2-mercaptoethyl)isophthalamide]
mutagenicity, Ames analysis [1]: non-mutagenic
HORAC score [2]: 299,000 Trolox units 100g^−1
LD-50 (rats; oral gavage in corn oil, female Wistar rats): > 5 g kg^−1 body weight
signs of toxicity in LD-50 study (rats; up to 5 g NBMI kg^−1 body weight, gavaged 3 times daily): no death or other signs of toxicity with the exception of some diarrhea
PERCENT SURVIVAL ([3]; HgCl2 1 mg kg^−1 sc, NBMI 528 micromoles (150 mg) kg^−1 sc, 0 hrs): 100%
PERCENT SURVIVAL ([3]; HgCl2 1 mg kg^−1 sc, NBMI 528 micromoles (150 mg) kg^−1 sc, 6 hrs): 100%
PERCENT SURVIVAL ([3]; HgCl2 1 mg kg^−1 sc, NBMI 528 micromoles (150 mg) kg^−1 sc, 12 hrs): 100%
PERCENT SURVIVAL ([3]; HgCl2 1 mg kg^−1 sc, NBMI 528 micromoles (150 mg) kg^−1 sc, 24 hrs): 100%
PERCENT SURVIVAL ([3]; HgCl2 1 mg kg^−1 sc, NBMI 528 micromoles (150 mg) kg^−1 sc, 48 hrs): 100%
PERCENT SURVIVAL ([3]; HgCl2 1 mg kg^−1 sc, NBMI 528 micromoles (150 mg) kg^−1 sc, 72 hrs): 100%
PERCENT SURVIVAL ([3]; HgCl2 2 mg kg^−1 sc, NBMI 528 micromoles (150 mg) kg^−1 sc, 0 hrs): 100%
PERCENT SURVIVAL ([3]; HgCl2 2 mg kg^−1 sc, NBMI 528 micromoles (150 mg) kg^−1 sc, 6 hrs): 100%
PERCENT SURVIVAL ([3]; HgCl2 2 mg kg^−1 sc, NBMI 528 micromoles (150 mg) kg^−1 sc, 12 hrs): 100%
PERCENT SURVIVAL ([3]; HgCl2 2 mg kg^−1 sc, NBMI 528 micromoles (150 mg) kg^−1 sc, 24 hrs): 100%
PERCENT SURVIVAL ([3]; HgCl2 2 mg kg^−1 sc, NBMI 528 micromoles (150 mg) kg^−1 sc, 48 hrs): 100%
PERCENT SURVIVAL ([3]; HgCl2 2 mg kg^−1 sc, NBMI 528 micromoles (150 mg) kg^−1 sc, 72 hrs): 100%
PERCENT SURVIVAL ([3]; HgCl2 14 mg kg^−1 sc, NBMI 880 micromoles (250 mg) kg^−1 sc, 0 hrs): 100%
PERCENT SURVIVAL ([3]; HgCl2 14 mg kg^−1 sc, NBMI 880 micromoles (250 mg) kg^−1 sc, 6 hrs): 100%
PERCENT SURVIVAL ([3]; HgCl2 14 mg kg^−1 sc, NBMI 880 micromoles (250 mg) kg^−1 sc, 12 hrs): 100%
PERCENT SURVIVAL ([3]; HgCl2 14 mg kg^−1 sc, NBMI 880 micromoles (250 mg) kg^−1 sc, 24 hrs): 100%
PERCENT SURVIVAL ([3]; HgCl2 14 mg kg^−1 sc, NBMI 880 micromoles (250 mg) kg^−1 sc, 48 hrs): 67%
PERCENT SURVIVAL ([3]; HgCl2 14 mg kg^−1 sc, NBMI 880 micromoles (250 mg) kg^−1 sc, 72 hrs): 67%
condition of the surviving rats on long term observation ([3]; surviving 16 rats from all groups observed for three months): No adverse effects were noted
mutagenicity, Ames analysis [4]: non-mutagenic
endotoxin content (Endotoxin activity): less than one
metabolites detected [5]: only two NBMI modified structures
Tmax ([6]; 7 mg/kg): 2.3 ± 1.2 h
half-life ([6]; 7 mg/kg): 5.47 ± 1.75 h
Tmax ([6]; 35 mg/kg): 2.3 ± 1.2 h
half-life ([6]; 35 mg/kg): 5.6 ± 1.02 h
absorbance of NBMI into plasma from oral dose ([6]; oral 7 mg kg^−1, estimated against iv 1 mg kg^−1): 13 ± 5.9%
absorbance of NBMI into plasma from oral dose ([6]; oral 35 mg kg^−1, estimated against iv 1 mg kg^−1): 15 ± 3.6%
